What was measured:
[1] = biological target: Delta-type opioid receptor (Rattus norvegicus, UniProt P33533); assay: Inhibition of [3H]DPDPE binding to Opioid receptor delta 1 of rat brain membrane
How it was run: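 Competition binding on Wistar rat brain synaptosomal P2 membranes in 50 mM Tris–HCl, pH 7.4. […] Delta sites were labelled with [3H]DPDPE (1 nM, Kd 2.75 nM) for 3 h at 25 °C. Nonspecific binding was taken with naloxone. Ki was derived by Cheng–Prusoff; values are means of ≥3 experiments.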

[2] = biological target: Delta-type opioid receptor (Rattus norvegicus) (UniProt P33533); assay: Percent inhibition of [3H]DPDPE binding to Opioid receptor delta 1 of rat brain membrane at 10 uM; parameters: scale not given: the % may be the effect or the level left
Chain of Delta-type opioid receptor (Rattus norvegicus) (P33533 whole entry): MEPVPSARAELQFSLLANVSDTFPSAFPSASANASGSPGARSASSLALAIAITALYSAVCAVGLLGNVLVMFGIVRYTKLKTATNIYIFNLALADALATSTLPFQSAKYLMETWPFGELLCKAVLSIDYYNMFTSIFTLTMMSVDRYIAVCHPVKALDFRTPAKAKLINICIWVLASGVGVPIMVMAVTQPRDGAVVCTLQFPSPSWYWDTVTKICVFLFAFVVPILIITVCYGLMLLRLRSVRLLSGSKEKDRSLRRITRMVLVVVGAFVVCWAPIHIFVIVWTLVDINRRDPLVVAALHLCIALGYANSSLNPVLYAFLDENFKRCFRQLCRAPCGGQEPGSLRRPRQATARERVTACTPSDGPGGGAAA

[3] = biological target: Opioid receptors; mu & delta (Rattus norvegicus) (UniProt P33533+P33535); assay: Selectivity ratio of Opioid receptor delta 1 to Opioid receptor mu 1; assay type: protein assay
Chain of Opioid receptors; mu & delta (Rattus norvegicus) (P33533 whole entry, looked up): as the sequence (P33533 whole entry) above
Chain of Opioid receptors; mu & delta (Rattus norvegicus) (P33535 whole entry, looked up): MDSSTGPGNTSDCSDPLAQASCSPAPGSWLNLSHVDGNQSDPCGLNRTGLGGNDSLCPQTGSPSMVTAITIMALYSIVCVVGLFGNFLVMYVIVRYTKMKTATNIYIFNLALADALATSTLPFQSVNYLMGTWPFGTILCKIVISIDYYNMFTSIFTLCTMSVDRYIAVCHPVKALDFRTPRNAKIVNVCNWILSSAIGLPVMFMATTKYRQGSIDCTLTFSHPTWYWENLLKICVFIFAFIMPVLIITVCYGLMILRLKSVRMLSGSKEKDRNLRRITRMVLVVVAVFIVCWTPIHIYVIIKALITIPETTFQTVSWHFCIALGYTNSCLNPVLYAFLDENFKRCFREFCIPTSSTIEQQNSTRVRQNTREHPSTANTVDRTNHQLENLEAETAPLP

[4] = biological target: T1, Mu-type opioid receptor (Rattus norvegicus, UniProt P33535); assay: Inhibition of [3H]DAMGO binding to Opioid receptor mu 1 of rat brain membrane
T1 sequence (P33535 whole entry): as the sequence (P33535 whole entry, looked up) above
How it was run: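 Rat brain synaptosomal P2 membranes from Wistar rats in 50 mM Tris-HCl, pH 7.4. […] Nonspecific binding was defined with naloxone. Ki was derived by Cheng-Prusoff. Values are means of at least three experiments.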

[5] = biological target: T1, Mu-type opioid receptor; assay: Inhibition of [3H]DAMGO binding to Opioid receptor mu 1 of rat brain membrane; na= No activity.
[6] = biological target: Delta-type opioid receptor (Rattus norvegicus) (UniProt P33533); assay: Percent decrease of maximum binding towards Opioid receptor delta 1 in rat brain membrane using [3H]DPDPE at 10 uM concentration; assay type: cell membranes; parameters: scale not given: the % may be the effect or the level left
[7] = biological target: Mu-type opioid receptor (Rattus norvegicus) (UniProt P33535); assay: Percent inhibition of [3H]-DAMGO binding to Opioid receptor mu 1 of rat brain membrane at 10 uM; parameters: scale not given: the % may be the effect or the level left
Chain of Mu-type opioid receptor (Rattus norvegicus) (P33535 whole entry): as the sequence (P33535 whole entry, looked up) above

Chain of Delta-type opioid receptor (P33533 whole entry): as the sequence (P33533 whole entry) above

SMILES: NC(=O)[C@H](Cc1ccccc1)NC(=O)[C@@H](Cc1ccccc1)NO[C@@H]1CCCN1C(=O)[C@@H](N)Cc1ccc(O)cc1
- Ki [1]: > 10 µM
- Activity [2]: 30%
- Selectivity [3]: > 17
- Ki [4]: 0.6 µM

SMILES: NC(=O)[C@H](Cc1ccccc1)NC(=O)[C@@H](Cc1ccccc1)O/N=C/[C@@H]1CCCN1C(=O)[C@@H](N)Cc1ccc(O)cc1
- Ki [1]: 37.1 µM
- Selectivity [3]: 9
- Ki [4]: 4.04 µM

SMILES: NC(=O)[C@H](Cc1ccccc1)NC(=O)[C@H](Cc1ccccc1)NC(=O)[C@H](Cc1ccccc1)NO[C@@H](N)Cc1ccc(O)cc1
- Ki [1]: > 10 µM
- Ki [5]: Not Active
- Activity [6]: 30%

SMILES: NC(=O)[C@H](Cc1ccccc1)NC(=O)[C@H](Cc1ccccc1)NO[C@@H]1CCCN1C(=O)[C@@H](N)Cc1ccc(O)cc1
- Ki [1]: > 10 µM
- Activity [2]: 15%
- Selectivity [3]: > 23
- Ki [4]: 0.434 µM

SMILES: NC(=O)[C@H](Cc1ccccc1)NC(=O)[C@H](Cc1ccccc1)O/N=C/[C@@H]1CCCN1C(=O)[C@@H](N)Cc1ccc(O)cc1
- Ki [1]: 19.8 µM
- Selectivity [3]: 4.1
- Ki [4]: 408 µM

SMILES: NC(=O)[C@H](Cc1ccccc1)NC(=O)[C@H](Cc1ccccc1)NC(=O)[C@@H](Cc1ccccc1)NO[C@@H](N)Cc1ccc(O)cc1
- Ki [1]: > 10 µM
- Activity [7]: 22%
- Activity [6]: 18%
- Ki [4]: > 10 µM

SMILES: NC(=O)[C@H](Cc1ccccc1)NC(=O)[C@H](Cc1ccccc1)NC(=O)[C@@H]1CCN(C(=O)[C@@H](N)Cc2ccc(O)cc2)C1
- Ki [1]: 8.36 µM
- Selectivity [3]: 1020
- Ki [4]: 0.00823 µM
